What was measured:
SiHa = assay: Antiproliferative activity against human SiHa cells after 72 hrs by MTT assay; type: functional, cell-based
Outline: (§1)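 Cells grown in MEM with 10% FCS, 1% non-essential amino acids and 1% penicillin-streptomycin. Seeded at 5000 cells/well, exposed to 0.1–30.0 µM compound for 72 h. MTT (5 mg/ml solution) was then added for 4 h, formazan dissolved in DMSO, and absorbance read at 545 nm. Cisplatin served as positive control. IC50 came from sigmoidal dose–response fits (log inhibitor vs normalized response, variable slope).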

MDA-MB-231 = assay: Antiproliferative activity against human MDA-MB-231 cells after 72 hrs by MTT assay; type: functional, cell-based; conditions: MDA-MB-231, 72 h; outline: as §1
MCF7 = assay: Antiproliferative activity against human MCF7 cells after 72 hrs by MTT assay; type: functional, cell-based; conditions: MCF7, 72 h; outline: as §1
[1] = Cytotoxicity against mouse L5178 cells after 48 hrs by MTT assay; type: functional, cell-based; conditions: L5178, 48 h
Outline: (§2)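 Parental mouse lymphoma L5178 and the MDR line made by pHa MDR1/A retrovirus transfection, selected with 60 µg/L colchicine. Grown in McCoy's 5A with horse serum at 37°C, 5% CO2. 5 x 10^4 cells/well, serial compound dilutions, 48 h. MTT added to 0.5 mg/mL final for 4 h, then 10% SDS in 0.01 M HCl overnight, OD read at 540 and 630 nm. IC50 taken as median cytotoxic activity (Dm) from control lanes of checkerboard plates, n=2.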

[2] = Cytotoxicity against mouse L5178 cells expressing human ABCB1 after 48 hrs by MTT assay; type: functional, cell-based; conditions: L5178, 48 h; outline: as §2
ABCB1 (P-glycoprotein) = ABCB1 (P-glycoprotein) (Homo sapiens, UniProt P08183); assay: Inhibition of human ABCB1 expressed in mouse L5178 cells assessed as increase in rhodamine-123 accumulation at 2 uM after 10 mins by flow cytometric analysis relative to control; type: cell-based; conditions: mouse L5178 cells expressing human ABCB1, probe rhodamine-123
Sequence of ABCB1 (P-glycoprotein) (P08183 whole entry): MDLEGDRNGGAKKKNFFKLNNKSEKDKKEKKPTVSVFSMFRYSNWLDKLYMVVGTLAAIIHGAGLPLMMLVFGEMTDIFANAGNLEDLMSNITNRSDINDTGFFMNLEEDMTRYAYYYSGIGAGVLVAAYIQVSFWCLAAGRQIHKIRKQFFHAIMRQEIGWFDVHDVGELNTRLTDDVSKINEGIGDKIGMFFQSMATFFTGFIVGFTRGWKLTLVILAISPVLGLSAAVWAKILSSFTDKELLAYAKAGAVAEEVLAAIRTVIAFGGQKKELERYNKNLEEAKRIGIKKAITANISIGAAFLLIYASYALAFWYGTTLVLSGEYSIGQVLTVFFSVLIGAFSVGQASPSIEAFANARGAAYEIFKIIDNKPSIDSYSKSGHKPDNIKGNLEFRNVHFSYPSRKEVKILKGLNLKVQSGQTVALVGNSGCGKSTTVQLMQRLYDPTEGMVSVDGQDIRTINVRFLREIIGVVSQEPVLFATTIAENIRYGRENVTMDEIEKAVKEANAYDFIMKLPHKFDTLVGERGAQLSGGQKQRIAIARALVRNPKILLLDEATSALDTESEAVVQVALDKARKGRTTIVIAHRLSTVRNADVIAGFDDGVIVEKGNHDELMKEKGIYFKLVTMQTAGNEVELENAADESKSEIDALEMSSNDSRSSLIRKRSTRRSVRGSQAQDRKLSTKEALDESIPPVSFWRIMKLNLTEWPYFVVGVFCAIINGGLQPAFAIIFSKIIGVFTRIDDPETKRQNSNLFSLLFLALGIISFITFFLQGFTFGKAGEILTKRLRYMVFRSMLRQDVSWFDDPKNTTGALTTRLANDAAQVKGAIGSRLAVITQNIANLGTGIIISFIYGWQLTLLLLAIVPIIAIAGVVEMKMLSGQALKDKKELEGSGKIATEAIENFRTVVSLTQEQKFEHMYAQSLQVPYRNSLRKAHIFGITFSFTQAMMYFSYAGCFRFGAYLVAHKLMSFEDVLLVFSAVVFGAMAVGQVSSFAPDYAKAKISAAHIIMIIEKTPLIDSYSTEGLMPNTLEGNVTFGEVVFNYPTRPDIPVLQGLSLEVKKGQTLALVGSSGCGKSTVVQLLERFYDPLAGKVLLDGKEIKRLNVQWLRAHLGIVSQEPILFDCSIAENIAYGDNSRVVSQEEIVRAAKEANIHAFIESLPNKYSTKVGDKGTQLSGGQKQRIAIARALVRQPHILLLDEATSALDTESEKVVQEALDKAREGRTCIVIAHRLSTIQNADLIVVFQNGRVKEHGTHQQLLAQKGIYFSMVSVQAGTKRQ
Outline: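 Cells at 2 × 10^6/mL were preincubated 10 min with compound. Rhodamine 123 then added to 5.2 µM final, 20 min at 37 °C. Cells washed twice in PBS, resuspended and read by flow cytometry. Percent inhibition was scaled between MDR-cell accumulation (0%) and parental L5178 accumulation (100%). Controls: 100 nM tariquidar (positive) and 2% DMSO (negative).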

[3] = Synergistic cytotoxicity against mouse L5178 cells assessed as combination index at ED50 using 150:1 test compound to doxorubicin ratio after 48 hrs by MTT-based checkerboard microplate method; type: functional
Outline: (§3)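 Checkerboard microplate combinations of compound with doxorubicin at constant molar ratios. 5 × 10^4 cells/well in McCoy's 5A, 48 h at 37°C, 5% CO2. MTT added to 0.5 mg/mL final for 4 h, SDS/HCl overnight, OD read at 540 and 630 nm. Combination indices derived per ratio for 50%, 75% and 90% growth inhibition by median-effect analysis.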

[4] = Synergistic cytotoxicity against mouse L5178 cells expressing human ABCB1 assessed as combination index at ED50 using 15:1 test compound to doxorubicin ratio after 48 hrs by MTT-based checkerboard microplate method; type: functional; outline: as §3
[5] = Synergistic cytotoxicity against mouse L5178 cells assessed as combination index at ED75 using 150:1 test compound to doxorubicin ratio after 48 hrs by MTT-based checkerboard microplate method; type: functional; outline: as §3
[6] = Synergistic cytotoxicity against mouse L5178 cells assessed as combination index at ED90 using 150:1 test compound to doxorubicin ratio after 48 hrs by MTT-based checkerboard microplate method; type: functional; outline: as §3
[7] = Synergistic cytotoxicity against mouse L5178 cells expressing human ABCB1 assessed as combination index at ED75 using 15:1 test compound to doxorubicin ratio after 48 hrs by MTT-based checkerboard microplate method; type: functional; outline: as §3
[8] = Synergistic cytotoxicity against mouse L5178 cells expressing human ABCB1 assessed as combination index at ED90 using 15:1 test compound to doxorubicin ratio after 48 hrs by MTT-based checkerboard microplate method; type: functional; outline: as §3
[9] = Synergistic cytotoxicity against mouse L5178 cells expressing human ABCB1 assessed as combination index at ED50 using 30:1 test compound to doxorubicin ratio after 48 hrs by MTT-based checkerboard microplate method; type: functional; outline: as §3
[10] = Synergistic cytotoxicity against mouse L5178 cells expressing human ABCB1 assessed as combination index at ED75 using 30:1 test compound to doxorubicin ratio after 48 hrs by MTT-based checkerboard microplate method; type: functional; outline: as §3
[11] = Synergistic cytotoxicity against mouse L5178 cells expressing human ABCB1 assessed as combination index at ED90 using 30:1 test compound to doxorubicin ratio after 48 hrs by MTT-based checkerboard microplate method; type: functional; outline: as §3
[12] = Synergistic cytotoxicity against mouse L5178 cells expressing human ABCB1 assessed as combination index at ED50 using 7.5:1 test compound to doxorubicin ratio after 48 hrs by MTT-based checkerboard microplate method; type: functional; outline: as §3
[13] = Synergistic cytotoxicity against mouse L5178 cells expressing human ABCB1 assessed as combination index at ED75 using 7.5:1 test compound to doxorubicin ratio after 48 hrs by MTT-based checkerboard microplate method; type: functional; outline: as §3
[14] = Synergistic cytotoxicity against mouse L5178 cells expressing human ABCB1 assessed as combination index at ED90 using 7.5:1 test compound to doxorubicin ratio after 48 hrs by MTT-based checkerboard microplate method; type: functional; outline: as §3
[15] = Synergistic cytotoxicity against mouse L5178 cells assessed as combination index at ED50 using 37.5:1 test compound to doxorubicin ratio after 48 hrs by MTT-based checkerboard microplate method; type: functional; outline: as §3
[16] = Synergistic cytotoxicity against mouse L5178 cells assessed as combination index at ED90 using 37.5:1 test compound to doxorubicin ratio after 48 hrs by MTT-based checkerboard microplate method; type: functional; outline: as §3
[17] = Synergistic cytotoxicity against mouse L5178 cells expressing human ABCB1 assessed as combination index at ED75 using 3.75:1 test compound to doxorubicin ratio after 48 hrs by MTT-based checkerboard microplate method; type: functional; outline: as §3
[18] = Synergistic cytotoxicity against mouse L5178 cells expressing human ABCB1 assessed as combination index at ED90 using 3.75:1 test compound to doxorubicin ratio after 48 hrs by MTT-based checkerboard microplate method; type: functional; outline: as §3
[19] = Synergistic cytotoxicity against mouse L5178 cells expressing human ABCB1 assessed as combination index at ED50 using 60:1 test compound to doxorubicin ratio after 48 hrs by MTT-based checkerboard microplate method; type: functional; outline: as §3
[20] = Synergistic cytotoxicity against mouse L5178 cells expressing human ABCB1 assessed as combination index at ED75 using 60:1 test compound to doxorubicin ratio after 48 hrs by MTT-based checkerboard microplate method; type: functional; outline: as §3
[21] = Synergistic cytotoxicity against mouse L5178 cells expressing human ABCB1 assessed as combination index at ED90 using 60:1 test compound to doxorubicin ratio after 48 hrs by MTT-based checkerboard microplate method; type: functional; outline: as §3
[22] = Synergistic cytotoxicity against mouse L5178 cells assessed as combination index at ED50 using 300:1 test compound to doxorubicin ratio after 48 hrs by MTT-based checkerboard microplate method; type: functional; outline: as §3
[23] = Synergistic cytotoxicity against mouse L5178 cells assessed as combination index at ED75 using 300:1 test compound to doxorubicin ratio after 48 hrs by MTT-based checkerboard microplate method; type: functional; outline: as §3

Structure (SMILES)	IC50 (SiHa)	IC50 (MDA-MB-231)	IC50 (MCF7)	IC50 [1]	IC50 [2]	inhibition at 10 min, 2 µM (ABCB1 (P-glycoprotein))	CI [3]	CI [4]	CI [5]	CI [6]	CI [7]	CI [8]	CI [9]	CI [10]	CI [11]	CI [12]	CI [13]	CI [14]	CI [15]	CI [16]	further results
CC(C)(O)CC[C@H]1OC(C)(C)O[C@]1(C)[C@H]1CC=C2C3=C/C(=N\OC(C)(C)C)[C@@H]4C[C@H]5OC(C)(C)O[C@H]5C[C@]4(C)[C@H]3CC[C@@]21C	14.2 µM	16.9 µM	19.3 µM	63.8 µM	65.4 µM	67.5%	0.28	0.89	0.85	0.84	0.27	0.28	0.36	0.38	0.41	0.27	0.24	0.23	1.16	0.64	CI [17]: 0.26; CI [18]: 0.24; CI [19]: 0.51; CI [20]: 0.57; CI [21]: 0.64; CI [22]: 0.77; CI [23]: 0.87
C=CCO/N=C1/C=C2[C@H](CC[C@]3(C)[C@@H]([C@@]4(C)OC(C)(C)O[C@@H]4CCC(C)(C)O)CC[C@@]23O)[C@@]2(C)C[C@@H]3OC(C)(C)O[C@@H]3C[C@@H]12	> 30 µM	26.9 µM	17.2 µM	36.7 µM	49.3 µM	24.2%	0.17	0.17	0.99	1.31	0.16	0.17	0.21	0.22	0.25	0.2	0.19	0.19	1.08	1.2	CI [17]: 0.19; CI [18]: 0.16; CI [19]: 0.31; CI [20]: 0.32; CI [21]: 0.35; CI [22]: 0.93; CI [23]: 1.18
CCO/N=C1/C=C2C3=CC[C@H]([C@@]4(C)OC(C)(C)O[C@@H]4CCC(C)(C)O)[C@@]3(C)CC[C@@H]2[C@@]2(C)C[C@@H]3OC(C)(C)O[C@@H]3C[C@@H]12	> 30 µM	26 µM	19.6 µM	53.2 µM	58.9 µM	56.4%	0.21	0.42	0.48	0.56	0.18	0.18	0.22	0.2	0.2	0.21	0.14	0.11	0.72	0.6	CI [17]: 0.14; CI [18]: 0.1; CI [19]: 0.36; CI [20]: 0.36; CI [21]: 0.37; CI [22]: 0.59; CI [23]: 0.66
CC(C)(O)CC[C@H]1OC(C)(C)O[C@]1(C)[C@H]1CC=C2C3=C/C(=N/OC(C)(C)C)[C@@H]4C[C@H]5OC(C)(C)O[C@H]5C[C@]4(C)[C@H]3CC[C@@]21C	8.14 µM	15.7 µM	17.3 µM	63.2 µM	51.2 µM	59%	0.34	0.5	0.63	0.79	0.32	0.33	0.34	0.32	0.31	0.34	0.26	0.23	0.53	0.66	CI [17]: 0.29; CI [18]: 0.23; CI [19]: 0.47; CI [20]: 0.5; CI [21]: 0.53; CI [22]: 1.05; CI [23]: 1.06
CCO/N=C1/C=C2[C@H](CC[C@]3(C)[C@@H]([C@@]4(C)OC(C)(C)O[C@@H]4CCC(C)(C)O)CC[C@@]23O)[C@@]2(C)C[C@@H]3OC(C)(C)O[C@@H]3C[C@@H]12	> 30 µM	25.1 µM	13.1 µM	37.3 µM	42.2 µM	19%	0.18	0.62	0.67	0.73	0.17	0.19	0.23	0.23	0.26	0.19	0.16	0.17	0.63	0.45	CI [17]: 0.16; CI [18]: 0.13; CI [22]: 0.8; CI [23]: 0.88
C=CCO/N=C1/C=C2C3=CC[C@H]([C@@]4(C)OC(C)(C)O[C@@H]4CCC(C)(C)O)[C@@]3(C)CC[C@@H]2[C@@]2(C)C[C@@H]3OC(C)(C)O[C@@H]3C[C@@H]12	> 30 µM	29.4 µM	24.2 µM	55.3 µM	52.7 µM	61.1%	0.24	0.5	0.63	0.8	0.22	0.22	0.32	0.32	0.34	0.22	0.17	0.15	0.46	0.47	CI [17]: 0.15; CI [18]: 0.11; CI [19]: 0.41; CI [20]: 0.39; CI [21]: 0.39; CI [22]: 0.73; CI [23]: 0.88

Source: ChEMBL document CHEMBL4145462, “Nitrogen-containing ecdysteroid derivatives vs. multi-drug resistance in cancer: Preparation and antitumor activity of oximes, oxime ethers and a lactam” (Eur J Med Chem, 2018)
